Assay [1] concerns the target Serine/threonine-protein kinase mTOR (Homo sapiens, UniProt P42345). As to the kind of experiment: Inhibition of FKBP12-independent human recombinant mTOR expressed in HEK293 cells using His6-S6K1 as a substrate by DELFIA assay. It is filed as cell-based. Summed up:
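Recombinant mTOR kinase activity measured with no FKBP12 present, with vehicle or a range of compound doses. IC50 derived by plotting percent inhibition relative to control.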

In another assay the test system is LNCaP. As to the kind of experiment: Antiproliferative activity against human LNCAP cells after 3 days by MTS assay. In kind it is functional, cell-based. The conditions noted are these: 72 h. In a few lines:
(§1)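 Cells seeded in 96-well plates for 24 h, then treated with vehicle or a range of compound doses for 3 days. Viable cell density read by MTS assay. IC50 taken from plots of percent inhibition versus vehicle control.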

The nature of assay [2]: Antiproliferative activity against human MDA468 cells after 3 days by MTS assay. It is filed as functional, cell-based. Conditions: MDA-MB-468, 72 h. Summed up:
as §1
(Tetrazolium dyes change colour on reduction, which living cells bring about.)

Structures are written as SMILES.

A word on the IC50: it is the point on the concentration scale where inhibition reaches its midpoint. As for `CC[C@@H]1CC[C@H]2C[C@H](OC)/C(C)=C/C=C/C=C/[C@@H](C)C[C@@H](C)C(=O)[C@H](OC)[C@H](O)/C(C)=C/[C@@H](C)C(=O)C[C@@H]([C@H](C)C[C@@H]3CC[C@@H](OC(=O)C(C)(CO)CO)[C@H](OC)C3)OC(=O)[C@@H]3CCCCN3C(=O)C(=O)[C@]1(O)O2` [HOMOTEMSIROLIMUS A], the IC50 was 1800 nM in assay [1], 2.5 nM with LNCaP and 1 nM in assay [2].
For `CC[C@@H]1/C=C/C=C/C=C(\C)[C@@H](OC)C[C@@H]2CC[C@@H](C)[C@@](O)(O2)C(=O)C(=O)N2CCCC[C@H]2C(=O)O[C@H]([C@H](C)C[C@@H]2CC[C@@H](OC(=O)C(C)(CO)CO)[C@H](OC)C2)CC(=O)[C@H](C)/C=C(\C)[C@@H](O)[C@@H](OC)C(=O)[C@H](C)C1` [HOMOTEMSIROLIMUS B] the same measures were 2500 nM, 13 nM and 5 nM.
On to `CC[C@@H]1/C=C(\C)[C@@H](O)[C@@H](OC)C(=O)[C@H](C)C[C@H](C)/C=C/C=C/C=C(\C)[C@@H](OC)C[C@@H]2CC[C@@H](C)[C@@](O)(O2)C(=O)C(=O)N2CCCC[C@H]2C(=O)O[C@H]([C@H](C)C[C@@H]2CC[C@@H](OC(=O)C(C)(CO)CO)[C@H](OC)C2)CC1=O` [HOMOTEMSIROLIMUS C], for which the IC50 in assay [1] was determined as 2100 nM; in the assay on LNCaP, 8 nM; in assay [2], 5 nM.
For `CO[C@H]1C[C@@H]2CC[C@@H](C)[C@@](O)(O2)C(=O)C(=O)N2CCCC[C@H]2C(=O)O[C@H]([C@H](C)C[C@@H]2CC[C@@H](OC(=O)C(C)(CO)CO)[C@H](OC)C2)CC(=O)[C@H](C)/C=C(\C)[C@@H](O)[C@@H](OC)C(=O)[C@H](C)C[C@H](C)/C=C/C=C/C=C/1C` [TEMSIROLIMUS] the same measures were 1760 nM, 0.5 nM and 8 nM.

These data come from ChEMBL document CHEMBL1772963, “Isolation and structure of homotemsirolimuses A, B, and C” (J Nat Prod, 2011).
